What all share (assay type): functional
In experiment [1] the test system is Mycobacterium tuberculosis. In words: Antimycobacterial activity against isoniazid/rifampicin/ethambutol-resistant Mycobacterium tuberculosis after 7 days. The conditions noted are these: 168 h. The procedure, abridged:
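Rapid direct susceptibility test in 48-well plates. Two-fold dilutions of compound from DMSO stocks were mixed with an equal volume of bacterial suspension. Medium-only wells served as growth controls and water-only wells as no-growth controls. Plates were sealed and held at 37 C in a humid box, and controls were checked at 3 days. MIC (90% growth inhibition) was read visually by high-magnification observation of the cells and re-read at 7 days.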

Experiment [2] deals with Mycobacterium tuberculosis. In words: Potency index, ratio of ciprofloxacin MIC90 to compound MIC90 for isoniazid/rifampicin/ethambutol-resistant Mycobacterium tuberculosis after 7 days.
Experiment [3] relates to Mycobacterium tuberculosis. In words: Potency index, ratio of rifampicin MIC90 to compound MIC90 for isoniazid/rifampicin/ethambutol-resistant Mycobacterium tuberculosis after 7 days.
Experiment [4] deals with Mycobacterium tuberculosis. In words: Potency index, ratio of isoniazid MIC90 to compound MIC90 for isoniazid/rifampicin/ethambutol-resistant Mycobacterium tuberculosis after 7 days.

Converted amounts (≈) assume the structure as drawn.

Take `CO/N=C1\C(=O)N(CCCN2CCN(c3cc4c(cc3F)c(=O)c(C(=O)O)cn4C3CC3)CC2)c2ccccc21`: the MIC90 in experiment [1] is 2 µg/mL (≈ 3.65 µM).
On the same count and under the same terms, then `CO/N=C1\C(=O)N(CCCN2CCN(c3cc4c(cc3F)c(=O)c(C(=O)OCCCN3C(=O)/C(=N/OC)c5ccccc53)cn4C3CC3)CC2)c2ccccc21`, with 64 µg/mL (≈ 83.8 µM); and `CCO/N=C1\C(=O)N(CCCN2CCN(c3cc4c(cc3F)c(=O)c(C(=O)OCCCN3C(=O)/C(=N/OCC)c5ccccc53)cn4C3CC3)CC2)c2ccccc21`, with 64 µg/mL (≈ 80.8 µM).
With `CCO/N=C1\C(=O)N(CCCN2CCN(c3cc4c(cc3F)c(=O)c(C(=O)O)cn4C3CC3)CC2)c2ccc(C)cc21`, in experiment [1], the MIC90 stood at 4 µg/mL (≈ 6.95 µM).
Regarding `Cc1ccc2c(c1)C(=O)C(=O)N2CCCOC(=O)c1cn(C2CC2)c2cc(N3CCN(CCCN4C(=O)C(=O)c5cc(C)ccc54)CC3)c(F)cc2c1=O`, the MIC90 in experiment [1] was found to be 32 µg/mL (≈ 43.6 µM).
On the same count and under the same terms, then `CO/N=C1\C(=O)N(CCCN2CCN(c3cc4c(cc3F)c(=O)c(C(=O)O)cn4C3CC3)CC2)c2ccc(C)cc21`, with 1 µg/mL (≈ 1.78 µM).
With `O=C1C(=O)N(CCCN2CCN(c3cc4c(cc3F)c(=O)c(C(=O)O)cn4C3CC3)CC2)c2ccccc21`, the MIC90 in experiment [1] turned out to be 0.5 µg/mL (≈ 0.964 µM).
On to `CO/N=C1\C(=O)N(CCCN2CCN(c3cc4c(cc3F)c(=O)c(C(=O)OCCCN3C(=O)/C(=N/OC)c5cc(C)ccc53)cn4C3CC3)CC2)c2ccc(C)cc21`, for which the MIC90 in experiment [1] was found to be 32 µg/mL (≈ 40.4 µM).
Still for that read-out and setting: under `CCO/N=C1\C(=O)N(CCCN2CCN(c3cc4c(cc3F)c(=O)c(C(=O)O)cn4C3CC3)CC2)c2ccccc21` stands 1 µg/mL (≈ 1.78 µM).
On the same count and under the same terms, under `CCO/N=C1\C(=O)N(CCCN2CCN(c3cc4c(cc3F)c(=O)c(C(=O)OCCCN3C(=O)/C(=N/OCC)c5cc(C)ccc53)cn4C3CC3)CC2)c2ccc(C)cc21` stands 64 µg/mL (≈ 78.1 µM); under `O=C1C(=O)N(CCCOC(=O)c2cn(C3CC3)c3cc(N4CCN(CCCN5C(=O)C(=O)c6ccccc65)CC4)c(F)cc3c2=O)c2ccccc21`, 32 µg/mL (≈ 45.3 µM).
The molecule `Cc1ccc2c(c1)C(=O)C(=O)N2CCCN1CCN(c2cc3c(cc2F)c(=O)c(C(=O)O)cn3C2CC2)CC1` had an MIC90 in experiment [1] of 0.5 µg/mL (≈ 0.939 µM). Further, the Ratio result in experiment [2], in experiment [3] and in experiment [4] was “>=4 - 256” throughout.
For the molecule `O=C(O)c1cn(C2CC2)c2cc(N3CCNCC3)c(F)cc2c1=O` [CIPROFLOXACIN], the MIC90 in experiment [1] was found to be 2 µg/mL (≈ 6.04 µM).
Regarding `NNC(=O)c1ccncc1` [ISONIAZID], the MIC90 in experiment [1] was greater than 128 µg/mL.
Take `CO[C@H]1/C=C/O[C@@]2(C)Oc3c(C)c(O)c4c(O)c(c(/C=N/N5CCN(C)CC5)c(O)c4c3C2=O)NC(=O)/C(C)=C\C=C\[C@H](C)[C@H](O)[C@@H](C)[C@@H](O)[C@@H](C)[C@H](OC(C)=O)[C@@H]1C` [RIFAMPIN]: the MIC90 in experiment [1] stood at 32 µg/mL (≈ 38.9 µM).

A word on the MIC90: it is the lowest concentration that inhibits either 90% of growth or 90% of the strains tested, depending on the study. Read a low MIC90 as higher susceptibility.

(Values after ChEMBL document CHEMBL4270565, “Design, synthesis and antimicrobial evaluation of propylene-tethered ciprofloxacin-isatin hybrids” (Eur J Med Chem, 2018).)
